Reference: ChEMBL document CHEMBL1148577, “Discovery of benzylidenebenzofuran-3(2H)-one (aurones) as inhibitors of tyrosinase derived from human melanocytes” (J Med Chem, 2006)

What was measured:
[1] = molecular target: T1, Tyrosinase (Homo sapiens) (UniProt P14679); assay: Inhibition of tyrosinase in human melanocytes at 0.1 mM; assay type: cell-based
T1 sequence (whole entry): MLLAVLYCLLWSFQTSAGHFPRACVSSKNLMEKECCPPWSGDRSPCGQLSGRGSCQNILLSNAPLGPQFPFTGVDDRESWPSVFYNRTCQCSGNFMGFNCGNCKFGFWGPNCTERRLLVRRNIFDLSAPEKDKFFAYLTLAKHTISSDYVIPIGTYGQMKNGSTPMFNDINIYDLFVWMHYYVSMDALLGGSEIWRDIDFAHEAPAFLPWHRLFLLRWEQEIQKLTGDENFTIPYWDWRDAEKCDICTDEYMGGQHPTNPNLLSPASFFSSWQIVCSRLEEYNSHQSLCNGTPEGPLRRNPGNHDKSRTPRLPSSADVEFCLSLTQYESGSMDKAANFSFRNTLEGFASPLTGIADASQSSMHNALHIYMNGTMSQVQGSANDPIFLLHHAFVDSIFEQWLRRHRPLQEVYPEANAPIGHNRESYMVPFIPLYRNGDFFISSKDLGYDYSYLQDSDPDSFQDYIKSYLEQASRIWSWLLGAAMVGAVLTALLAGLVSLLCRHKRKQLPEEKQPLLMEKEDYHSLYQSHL

[2] = molecular target: T1, Tyrosinase (Homo sapiens); assay: Inhibition of tyrosinase in human white skin melanocytes at 0.01 mM; assay type: cell-based
[3] = molecular target: T1, Tyrosinase (Homo sapiens); assay: Inhibition of tyrosinase in human black skin melanocytes at 0.01 mM; assay type: cell-based
[4] = molecular target: T1, Tyrosinase (Homo sapiens); assay: Inhibition of tyrosinase in human white skin melanocytes at 0.1 mM; assay type: cell-based
[5] = molecular target: T1, Tyrosinase (Homo sapiens); assay: Inhibition of tyrosinase in human dark skin melanocytes at 0.01 mM; assay type: cell-based
[6] = molecular target: T1, Tyrosinase (Homo sapiens); assay: Inhibition of tyrosinase in human dark skin melanocytes at 0.1 mM; assay type: cell-based
[7] = molecular target: T1, Tyrosinase (Homo sapiens); assay: Inhibition of tyrosinase in human black skin melanocytes at 0.1 mM; assay type: cell-based
Tyrosinase = molecular target: T2, Tyrosinase (Homo sapiens, UniProt P14679); assay: Inhibitory activity against tyrosinase in human melanocytes; assay type: cell-based
T2 sequence (P14679 whole entry): T1 sequence (whole entry)

Rattus norvegicus = assay: Oral toxicity in rats administered at 5 g/kg, po; assay type: organism-based; conditions: in vivo, 5000 mg/kg
How it was run: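 Acute oral toxicity following OECD 423 acute toxic class method in six female rats. Single dose of 5 g/kg test preparation (10% in xanthane gel). Six female controls received distilled water 2000 mg/kg. Daily observation for 14 days for mortality and signs of toxicity. GHS classification.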

Row | SMILES | inhibition [1] | also measured
1 | COc1cc(/C=C2\Oc3cc(O)cc(O)c3C2=O)ccc1O | 4% | 
2 | CCc1ccc(/C=C2\Oc3cc(O)ccc3C2=O)cc1 | 0% | 
3 | CCOc1ccc(/C=C2\Oc3cc(O)cc(O)c3C2=O)cc1 | 5% | 
4 | COc1ccc(/C=C2\Oc3cc(O)cc(O)c3C2=O)cc1 | 11% | 
5 | O=C1/C(=C/c2ccccc2)Oc2cc(O)ccc21 | 0% | 
6 | CCc1ccccc1/C=C1\Oc2cc(O)cc(O)c2C1=O | 0% | 
7 | O=C1/C(=C/c2ccc(O)cc2)Oc2ccccc21 | 39% | 
8 | O=C1/C(=C/c2ccccc2O)Oc2cc(O)cc(O)c21 | 4% | 
9 | O=C1/C(=C/c2ccccc2)Oc2cc(O)cc(O)c21 | 3% | 
10 | CC(C)(C)c1ccc(/C=C2\Oc3cc(O)cc(O)c3C2=O)cc1 | 0% | 
11 | CCCc1ccc(/C=C2\Oc3cc(O)cc(O)c3C2=O)cc1 | 5% | 
12 | O=C1/C(=C/c2ccc(O)cc2)Oc2cc(O)cc(O)c21 | 75% | inhibition [2]: 38%; inhibition [3]: 39%; inhibition [4]: 75%; inhibition [5]: 32%; inhibition [6]: 67%; inhibition [7]: 66%; IC50 (Tyrosinase): 38 µM; Activity (Rattus norvegicus): Non-toxic
